NPY-Y1 antag – NPY-Y1 (human) receptor antagonism; HEK293-CNG Y1 cells, membrane potential fluorescence; NPY at EC95, then isoproterenol; inhibition, % at 3.6 µM; 1% of 200,000 active; AID 1040; P25929;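 active means inhibition above the campaign mean inhibition of all tested compounds plus 3 SD, cut at about 20% in these data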
Target sequence (P25929 whole entry, looked up): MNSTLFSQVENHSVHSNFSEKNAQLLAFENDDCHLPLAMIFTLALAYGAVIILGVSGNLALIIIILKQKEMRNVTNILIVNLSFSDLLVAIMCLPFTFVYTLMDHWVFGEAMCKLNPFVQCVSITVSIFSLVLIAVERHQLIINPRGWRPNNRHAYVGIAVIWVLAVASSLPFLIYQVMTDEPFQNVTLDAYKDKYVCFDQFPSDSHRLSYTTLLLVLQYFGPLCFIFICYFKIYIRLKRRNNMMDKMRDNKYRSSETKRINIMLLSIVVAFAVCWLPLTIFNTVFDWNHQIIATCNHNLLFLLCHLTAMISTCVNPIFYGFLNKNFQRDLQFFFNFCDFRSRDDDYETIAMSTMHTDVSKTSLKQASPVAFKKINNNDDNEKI
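Benchmarks – high control isoproterenol alone, low control NPY with isoproterenol · Material – HEK293 Y1/CNG channel cell line · Times – dye 3 h, compound 60 min room temperature, stimulation 45 min · Probe or stimulus – NPY (25 nM), isoproterenol (1 µM), Ro 20-1724 (25 µM) · Evaluation – % inhibition of NPY effect · Signal – fluorescence, membrane potential probe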
EP2 modulator – modulators of human EP2 prostaglandin E2 receptor | EP2-expressing cells, cAMP HTRF FRET, PGE2 co-stimulation | induction, % at 25 µM | 0.83% of 260,000 active;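 active means compounds whose cAMP rise, as percent of the full-agonist control response, exceeds 60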;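 further: rat C6 glioma line stably carrying human EP2 under a CMV promoter; the protocol text gives 20 µM as final concentration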
NPY-Y2 antag – NPY-Y2 (human) receptor antagonism; 0.99% of 140,000 active; NPY-Y2 expressing cells, antagonist mode; AID 793; inhibition, % at 2.7 µM; P49146; in the data active means inhibition above about 17%
NPY1 pot ag – human NPY-Y1 potentiation or agonism, primary screen; 0.37% of 220,000 active; AID 1304; activation, % at 3.6 µM; NPY-Y1 expressing cells, potentiator/agonist activation; in the data active means activation above about 33%, passing the limit was not always enough;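 further: cells stimulated with NPY at EC10 then isoproterenol at EC100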
NPY2 pot ag – human NPY-Y2 potentiation or agonism, primary screen; P49146; cells expressing NPY-Y2, potentiator/agonist read-out; activation, % at 3.6 µM; 0.45% of 220,000 active; AID 1359; in the data active means activation above about 27%;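 further: cells stimulated with NPY near EC25 plus isoproterenol at EC100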
PGE2 EP2 inh – EP2 receptor (human) inhibition; 0.52% of 260,000 active; C6 glioma cells expressing human EP2, cAMP TR-FRET; cells stimulated with saturating PGE2; P43116; inhibition, % at 25 µM; AID 1422;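 active means percent inhibition above 40 after rounding to a whole number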;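 further: rat C6 glioma host cells with rolipram phosphodiesterase inhibitor present; the protocol text gives 20 µM as final concentration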
Large screens that a line does not name were inactive; ! = not active in a repeat. The list is not random: actives were taken first. Their share in the collection is about 2.8%.

NNC(=O)CSc1ncnc2nc[nH]c12	none (no result: NPY-Y1 antag, NPY-Y2 antag, NPY1 pot ag, NPY2 pot ag)
Cc1nc(SCc2ccc(C(=O)O)cc2)nc2c1CCCC2	EP2 modulator 61.5! (no result: NPY-Y2 antag)
CCOc1ccccc1NC(=O)C(C)Sc1nc(-c2ccccc2)cc(C(F)(F)F)n1 (stereo not drawn)	none (no result: NPY-Y1 antag, NPY-Y2 antag, NPY1 pot ag, NPY2 pot ag)
CC(=O)N1CCN(c2ccc(NC(=O)c3ccc(N4CCCC4)c([N+](=O)[O-])c3)cc2Cl)CC1	none
Clc1ccccc1-c1ccc(CN2CCN(c3ccccc3)CC2)o1	NPY-Y1 antag 22.7, NPY-Y2 antag 27.7 (no result: PGE2 EP2 inh)
CC(C)CNc1nc2c(c(=O)n(C)c(=O)n2C)n1Cc1cccc(Br)c1	EP2 modulator 61.9
Cc1cc(C)c(C(=O)Nc2ccc(Br)c(C(F)(F)F)c2)c(C)c1	NPY-Y1 antag 28.2, NPY-Y2 antag 30.5
COc1cccc(OCc2cc(/C=N/Nc3ccc(C(=O)O)cc3)ccc2OC)c1	EP2 modulator 62.1 (no result: NPY-Y1 antag, NPY-Y2 antag)
COc1ccc(Nc2ncnc3scc(-c4ccc(OC)cc4)c23)cc1	NPY-Y1 antag 20.7, NPY-Y2 antag 31.8
Cc1ccc2nc(N3C(=O)C(O)=C(C(=O)c4ccco4)C3c3cccs3)sc2c1 (stereo not drawn)	NPY-Y1 antag 36.8, NPY-Y2 antag 19.0, PGE2 EP2 inh 75.4!
Cc1c(Cl)c([N+](=O)[O-])nn1CC(=O)NC(C)C1CC2CCC1C2 (stereo not drawn)	NPY-Y1 antag 20.4, NPY-Y2 antag 21.5
CC1CCCN(C(=O)CSc2ncnc3c(-c4ccc(Cl)cc4)nsc23)C1 (stereo not drawn)	none (no result: NPY-Y1 antag, NPY-Y2 antag, NPY1 pot ag, NPY2 pot ag)
COc1ccc2c(c1OC)C(=O)N1c3ccccc3C(=O)N(c3ccc(F)cc3)C21 (stereo not drawn)	NPY-Y1 antag 52.0
O=C1c2cccc3c(Br)ccc(c23)C(=O)N1c1ccccn1	none (no result: NPY-Y1 antag, NPY-Y2 antag, NPY1 pot ag, NPY2 pot ag)
Cc1ccc(NC(=S)Nc2cccc(-c3n[nH]c(=S)o3)c2)cc1	PGE2 EP2 inh 41.7 (no result: NPY-Y1 antag, NPY-Y2 antag)
Cn1c(N2CCCC(C(=O)NCc3ccccn3)C2)nc2ccccc21 (stereo not drawn)	none (no result: NPY-Y1 antag, NPY-Y2 antag, NPY1 pot ag, NPY2 pot ag)
COc1ccc(/C=C/C(=O)NC(=S)Nc2ccc(S(=O)(=O)Nc3cc(C)on3)cc2)cc1	PGE2 EP2 inh 45.3 (no result: NPY-Y1 antag, NPY-Y2 antag, NPY1 pot ag, NPY2 pot ag)
COc1ccc(C(=O)NC(=S)Nc2ccc(S(=O)(=O)Nc3nccs3)cc2)cc1OC	PGE2 EP2 inh 43.4 (no result: NPY-Y1 antag, NPY-Y2 antag, NPY1 pot ag, NPY2 pot ag)
Cc1cc(=O)oc(C)c1C(=O)OCC(=O)c1ccccc1	none
O=C1c2ccccc2C(=O)c2c(Nc3ccc4c5c(cccc35)C(=O)c3ccccc3-4)cccc21	PGE2 EP2 inh 42.6 (no result: NPY-Y1 antag, NPY-Y2 antag, NPY1 pot ag, NPY2 pot ag)
CCc1ccc2[nH]c(=O)c(CN(Cc3nnnn3Cc3ccc(OC)cc3)CC3CCCO3)cc2c1 (stereo not drawn)	none (no result: NPY-Y1 antag, NPY-Y2 antag, NPY1 pot ag, NPY2 pot ag)
Cc1c(C(=O)N2CCOCC2)sc(NC(=O)CCCOc2ccc(Cl)cc2Cl)c1C#N	none (no result: NPY-Y1 antag, NPY-Y2 antag, NPY1 pot ag, NPY2 pot ag)
COC(=O)c1ccc(C(C(=O)NC2CCCCC2)N(Cc2ccccc2)C(=O)Cc2cccs2)cc1 (stereo not drawn)	none
Cn1ccnc1C1(O)COC2(CCN(C(=O)c3ccc(Br)s3)CC2)C1 (stereo not drawn)	none (no result: NPY-Y1 antag, NPY-Y2 antag, NPY1 pot ag, NPY2 pot ag, PGE2 EP2 inh)
O=C(c1cccs1)N(CC1CCCO1)c1nc(-c2ccccc2)cs1 (stereo not drawn)	none
O=[N+]([O-])c1cnc(Sc2ccncn2)s1	PGE2 EP2 inh 69.7 (no result: NPY-Y1 antag, NPY-Y2 antag)
O=C(O)COc1ccc(NC(=O)c2cc3ccccc3oc2=O)cc1	none (no result: NPY-Y1 antag, NPY-Y2 antag, NPY1 pot ag, NPY2 pot ag)
C[C@@]12CCC(=O)C=C1CC[C@H]1[C@H]2[C@@H](O)C[C@]2(C)[C@@H]1CC[C@@]2(O)C(=O)COC(=O)C1CCCC1	PGE2 EP2 inh 49.6 (no result: NPY-Y1 antag, NPY-Y2 antag, NPY1 pot ag, NPY2 pot ag)
CN(C)c1ccc(/C=C/c2ccc3ccccc3[n+]2C)cc1	PGE2 EP2 inh 100.4
O=C(Nc1ccccc1O)c1c(O)c2c([nH]c1=O)CCCC2	PGE2 EP2 inh 64.0! (no result: NPY-Y2 antag)
Cc1ccc2nc(N3C(=O)C(O)=C(C(=O)c4ccc(C)o4)C3c3ccc(O)cc3)sc2c1 (stereo not drawn)	PGE2 EP2 inh 49.4 (no result: NPY-Y1 antag, NPY-Y2 antag, NPY1 pot ag, NPY2 pot ag)
COc1ccccc1NC(=O)CSc1nnc(-c2ccccc2OC)n1C	none (no result: NPY-Y1 antag, NPY-Y2 antag, NPY1 pot ag, NPY2 pot ag)
CCn1c(/C=C/c2ccccc2)nc2ccccc21	none
S=c1[nH]nc(COc2ccccc2)n1Cc1ccccc1	none
CCC(C)(C)n1nnnc1C(c1cccs1)N1CCc2ccccc2C1 (stereo not drawn)	none (no result: NPY-Y1 antag, NPY-Y2 antag, NPY1 pot ag, NPY2 pot ag)
CN(C)C(=O)CSc1nc(-c2ccccc2)c(-c2ccccc2)o1	EP2 modulator 62.9 (no result: NPY-Y2 antag)
S=C1NCN2CCN(CC2)CNC(=S)C(=S)NCN2CCN(CC2)CNC1=S	PGE2 EP2 inh 48.2 (no result: NPY-Y1 antag, NPY-Y2 antag, NPY1 pot ag, NPY2 pot ag)
